Measured values published in ChEMBL document CHEMBL3826928, “Incorporation of Phosphonate into Benzonaphthyridine Toll-like Receptor 7 Agonists for Adsorption to Aluminum Hydroxide” (J Med Chem, 2016).
pEC50: −log10 of the molar value.

Tests used:
Toll-like receptor 7 [1] = biological target: T1, Toll-like receptor 7 (Mus musculus, UniProt P58681); experiment: Agonist activity at TLR7 in Balb/c mouse splenocytes assessed as induction of IL-6 secretion in supernatant after 18 hrs; assay type: cell-based
T1 sequence (P58681 whole entry): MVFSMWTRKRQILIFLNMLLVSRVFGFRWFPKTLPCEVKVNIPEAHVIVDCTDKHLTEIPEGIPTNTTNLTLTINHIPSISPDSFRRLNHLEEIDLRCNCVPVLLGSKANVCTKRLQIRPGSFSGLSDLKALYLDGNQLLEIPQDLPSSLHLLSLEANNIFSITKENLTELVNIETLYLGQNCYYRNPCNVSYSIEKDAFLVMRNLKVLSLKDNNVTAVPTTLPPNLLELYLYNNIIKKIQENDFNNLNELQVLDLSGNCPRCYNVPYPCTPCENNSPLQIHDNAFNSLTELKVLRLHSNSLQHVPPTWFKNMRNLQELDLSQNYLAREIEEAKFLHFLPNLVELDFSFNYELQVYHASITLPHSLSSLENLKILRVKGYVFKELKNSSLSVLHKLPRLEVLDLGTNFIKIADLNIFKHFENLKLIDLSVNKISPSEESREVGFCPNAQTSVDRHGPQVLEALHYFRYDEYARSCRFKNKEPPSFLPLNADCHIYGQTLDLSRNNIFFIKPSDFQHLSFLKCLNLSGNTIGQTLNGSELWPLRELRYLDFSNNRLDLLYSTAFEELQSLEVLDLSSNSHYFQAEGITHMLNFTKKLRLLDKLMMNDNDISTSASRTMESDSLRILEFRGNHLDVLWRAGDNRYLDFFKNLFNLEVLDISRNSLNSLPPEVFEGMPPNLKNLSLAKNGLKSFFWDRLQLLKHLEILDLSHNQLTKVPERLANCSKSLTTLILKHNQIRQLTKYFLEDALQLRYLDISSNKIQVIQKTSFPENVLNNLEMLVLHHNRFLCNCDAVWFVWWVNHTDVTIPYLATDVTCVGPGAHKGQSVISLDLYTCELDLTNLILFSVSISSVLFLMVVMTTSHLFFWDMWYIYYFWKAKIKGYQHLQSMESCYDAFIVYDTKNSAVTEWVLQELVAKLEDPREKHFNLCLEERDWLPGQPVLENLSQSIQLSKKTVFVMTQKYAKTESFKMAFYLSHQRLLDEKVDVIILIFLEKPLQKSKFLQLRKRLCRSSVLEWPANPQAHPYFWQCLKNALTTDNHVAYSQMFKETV
Method in brief: (§1)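 Spleens from female BALB/c mice (6−10 weeks), single-cell suspension, RBC lysis; 5 × 10⁵ splenocytes per well in RPMI 1640 with 10% FCS, 2-ME. Compounds as sodium salts (1 equiv NaOH) from 10 mM water stocks, 3-fold 10-point dilutions from 30 μM.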

[2] = biological target: T2, Toll-like receptor 7 (Mus musculus) (UniProt P58681); experiment: Agonist activity at TLR7 in Balb/c mouse splenocytes assessed as induction of IL-6 secretion in supernatant after 18 hrs relative to resiquimod; assay type: cell-based; method in brief: as §1
T2 sequence (whole entry): T1 sequence (P58681 whole entry)

Toll-like receptor 7 [3] = biological target: T3, Toll-like receptor 7 (Homo sapiens, UniProt Q9NYK1); experiment: Agonist activity at TLR7 in human PBMC assessed as induction of IL-6 secretion in supernatant after 18 hrs; conditions: read-out: EC50
T3 sequence (Q9NYK1 whole entry): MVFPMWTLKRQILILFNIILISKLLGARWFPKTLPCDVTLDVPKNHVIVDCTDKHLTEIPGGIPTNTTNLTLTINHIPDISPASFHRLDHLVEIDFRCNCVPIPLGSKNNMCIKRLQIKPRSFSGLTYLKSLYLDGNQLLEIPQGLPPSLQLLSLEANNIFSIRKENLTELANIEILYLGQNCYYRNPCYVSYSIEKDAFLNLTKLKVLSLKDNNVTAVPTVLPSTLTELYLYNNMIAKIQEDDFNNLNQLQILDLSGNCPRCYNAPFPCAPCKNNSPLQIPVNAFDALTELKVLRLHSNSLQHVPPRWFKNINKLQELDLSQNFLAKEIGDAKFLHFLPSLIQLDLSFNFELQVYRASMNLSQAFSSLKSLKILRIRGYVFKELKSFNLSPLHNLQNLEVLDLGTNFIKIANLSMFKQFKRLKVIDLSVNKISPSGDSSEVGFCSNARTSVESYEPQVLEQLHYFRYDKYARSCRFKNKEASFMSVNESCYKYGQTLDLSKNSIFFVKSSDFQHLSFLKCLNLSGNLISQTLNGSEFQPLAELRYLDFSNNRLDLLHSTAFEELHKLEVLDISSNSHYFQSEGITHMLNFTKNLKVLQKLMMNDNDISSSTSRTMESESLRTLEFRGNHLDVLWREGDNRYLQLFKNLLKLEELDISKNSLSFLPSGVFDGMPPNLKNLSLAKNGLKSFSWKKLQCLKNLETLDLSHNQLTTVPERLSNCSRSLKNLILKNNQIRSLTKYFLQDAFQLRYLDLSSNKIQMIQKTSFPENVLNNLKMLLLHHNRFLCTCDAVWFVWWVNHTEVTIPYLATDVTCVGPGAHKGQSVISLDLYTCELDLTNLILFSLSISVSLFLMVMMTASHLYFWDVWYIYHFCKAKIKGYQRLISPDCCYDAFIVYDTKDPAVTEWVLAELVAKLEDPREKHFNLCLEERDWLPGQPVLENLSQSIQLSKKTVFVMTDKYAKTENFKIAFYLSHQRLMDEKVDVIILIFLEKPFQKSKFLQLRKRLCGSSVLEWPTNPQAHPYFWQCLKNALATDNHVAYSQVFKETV
Method in brief: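 Isolated human PBMCs washed in PBS, resuspended in RPMI1640 with 10% heat-inactivated FBS, pyruvate, HEPES, at 1 × 10⁶ cells/mL. Compounds as in-situ sodium salts from 10 mM aqueous stocks, 3-fold 10-point dilutions from 30 μM.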

[4] = Aqueous solubility of compound in pH 6.5 to 7.2 solution incubated for 24 hrs by saturated shake flask method; assay type: physicochemical; conditions: buffer, pH 6.5, 24 h
[5] = Aqueous solubility of compound in pH 1.5 to 10 solution by potentiometric titration method; assay type: physicochemical; conditions: buffer
Method in brief: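 About 2 mg solid titrated potentiometrically from pH 10 to pH 1.5 on Sirius T3 after pKa determination with MeOH cosolvent; intrinsic solubility calculated from pKa shift on precipitation (Noyes−Whitney), solubility−pH profile extrapolated by Henderson−Hasselbalch.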

Serum [6] = experiment: Drug level in Balb/c mouse serum at 100 ug, im measured at 24 hrs post dose; assay type: ADME, organism-based; conditions: in vivo
Method in brief: (§2)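 Female BALB/c mice (6−8 weeks, 3 per group) given 100 μg intramuscularly, with or without alum, 50 μL in each hind leg. Serum from retro-orbital bleeds at time points; protein precipitation, reverse-phase LC and ESI+ MRM mass spectrometry. Injected muscle drug level measured at 24 h.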

Muscle tissue [7] = experiment: Drug level in Balb/c mouse muscle at 100 ug, im measured at 24 hrs post dose; assay type: ADME, organism-based; conditions: in vivo; method in brief: as §2
Serum [8] = experiment: Drug level in Balb/c mouse serum at 100 ug, im measured up to 24 hrs post dose using alum bound compound formulation; assay type: ADME, organism-based; conditions: in vivo; method in brief: as §2
Muscle tissue [9] = experiment: Drug level in Balb/c mouse muscle at 100 ug, im measured at 24 hrs post dose using alum bound compound formulation; assay type: ADME, organism-based; conditions: in vivo; method in brief: as §2

Row | SMILES | pEC50 (Toll-like receptor 7 [1]) | %max [2] | pEC50 (Toll-like receptor 7 [3]) | solubility [5] | Drug uptake (Serum [6]) | Drug uptake (Muscle tissue [7]) | Drug uptake (Serum [8]) | Drug uptake (Muscle tissue [9]) | solubility [4]
1 | Cc1ccc2c(c1)nc(N)c1ncc(CCc3ccc(OCCCP(=O)(O)O)cc3C)cc12 | 5.96 | 98% | 4.52 |  |  |  |  |  | Insoluble
2 | Cc1ccc2c(c1)nc(N)c1ncc(CCc3ccc(OCCOCCOCCC(F)(F)P(=O)(O)O)cc3C)cc12 | 6.09 | 100% | 6.01 | soluble | Active | Not Active | Not Active | Active | 

Now from value to compound, other results behind:

Row | pEC50 (Toll-like receptor 7 [1]) | %max [2] | pEC50 (Toll-like receptor 7 [3]) | solubility [5] | Drug uptake (Serum [6]) | Drug uptake (Muscle tissue [7]) | Drug uptake (Serum [8]) | Drug uptake (Muscle tissue [9]) | SMILES | solubility [4]
3 | 5.92 | 80% | 5.68 |  |  |  |  |  | Cc1cc(OCCOCCOCCC(F)(F)P(=O)(O)O)ccc1CCc1cnc2c(N)nc3cc(CCC(=O)O)ccc3c2c1 | 
4 | 6.72 | 140% | 6.31 | soluble |  |  |  |  | Cc1cc(OCCOCCOCCP(=O)(O)O)ccc1CCc1cnc2c(N)nc3cc(CCC(=O)O)ccc3c2c1 | 
5 | 5.62 | 74% | 6.44 |  |  |  |  |  | Cc1cc(OCCCC(F)(F)P(=O)(O)O)ccc1CCc1cnc2c(N)nc3cc(CCC(=O)O)ccc3c2c1 | 
